Assay results reported in publication PMC12039533 (Journal of Food and Drug Analysis, 2025).

How the values were obtained:
SRPK1 = SRPK1 (Homo sapiens, UniProt Q96SB4); experiment: HTRF KinEASE in vitro kinase assay; assay type: biochemical
Summary of the method: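 Kinase activity was measured with the HTRF KinEASE STK/TK kit, and the TR-FRET signal was read on a multilabel microplate reader. Percent inhibition was calculated from the signal, and the IC50 was derived from these inhibition rates.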

FLT3 = target: T1, FLT3 (Homo sapiens, UniProt P36888); experiment: HTRF KinEASE in vitro kinase assay; assay type: biochemical
T1 sequence (P36888 27-993): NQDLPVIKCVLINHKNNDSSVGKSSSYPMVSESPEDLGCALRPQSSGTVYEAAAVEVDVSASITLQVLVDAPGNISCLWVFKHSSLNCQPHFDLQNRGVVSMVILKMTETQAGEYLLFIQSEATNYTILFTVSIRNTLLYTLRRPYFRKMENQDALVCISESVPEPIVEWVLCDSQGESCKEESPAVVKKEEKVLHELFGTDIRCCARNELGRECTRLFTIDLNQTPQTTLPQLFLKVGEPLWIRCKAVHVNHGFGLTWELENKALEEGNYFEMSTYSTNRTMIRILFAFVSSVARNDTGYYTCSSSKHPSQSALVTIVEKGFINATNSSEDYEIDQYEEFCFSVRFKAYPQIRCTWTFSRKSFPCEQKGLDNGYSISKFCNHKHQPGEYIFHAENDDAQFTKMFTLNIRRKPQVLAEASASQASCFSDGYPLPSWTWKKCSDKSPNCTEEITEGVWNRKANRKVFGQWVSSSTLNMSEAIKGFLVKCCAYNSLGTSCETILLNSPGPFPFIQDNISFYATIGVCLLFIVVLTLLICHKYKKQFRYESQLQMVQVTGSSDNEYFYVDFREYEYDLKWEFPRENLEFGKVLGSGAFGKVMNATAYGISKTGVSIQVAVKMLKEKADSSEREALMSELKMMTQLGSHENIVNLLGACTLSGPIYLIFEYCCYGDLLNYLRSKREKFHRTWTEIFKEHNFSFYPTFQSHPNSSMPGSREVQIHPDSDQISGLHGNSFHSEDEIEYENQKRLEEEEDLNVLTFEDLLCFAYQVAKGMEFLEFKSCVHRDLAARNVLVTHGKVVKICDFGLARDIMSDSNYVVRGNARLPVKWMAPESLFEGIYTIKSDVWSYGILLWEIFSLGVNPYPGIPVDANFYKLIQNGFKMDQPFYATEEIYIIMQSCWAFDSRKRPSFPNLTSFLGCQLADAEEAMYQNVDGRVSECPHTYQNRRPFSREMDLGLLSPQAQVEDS

SRPK1, sequence (Q96SB4 whole entry): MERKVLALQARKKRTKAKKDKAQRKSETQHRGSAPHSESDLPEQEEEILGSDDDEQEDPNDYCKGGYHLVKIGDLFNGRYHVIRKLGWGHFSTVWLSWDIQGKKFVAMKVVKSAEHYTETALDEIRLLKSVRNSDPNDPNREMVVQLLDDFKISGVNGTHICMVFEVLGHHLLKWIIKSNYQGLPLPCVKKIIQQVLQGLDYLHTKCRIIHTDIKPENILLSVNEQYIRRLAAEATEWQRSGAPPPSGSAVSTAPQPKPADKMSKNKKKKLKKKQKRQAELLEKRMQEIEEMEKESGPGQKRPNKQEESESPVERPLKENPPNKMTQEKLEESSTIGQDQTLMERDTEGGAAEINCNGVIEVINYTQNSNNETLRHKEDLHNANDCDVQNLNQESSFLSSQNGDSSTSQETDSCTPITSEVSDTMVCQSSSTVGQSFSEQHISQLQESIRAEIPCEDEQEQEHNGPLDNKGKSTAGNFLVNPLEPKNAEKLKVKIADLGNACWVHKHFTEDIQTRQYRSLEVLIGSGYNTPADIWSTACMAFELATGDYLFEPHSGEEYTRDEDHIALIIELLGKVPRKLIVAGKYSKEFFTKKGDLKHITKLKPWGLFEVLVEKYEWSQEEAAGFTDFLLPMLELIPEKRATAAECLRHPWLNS

`COc1cc(O)c(CC=C(C)C)c(O)c1C(=O)/C=C/c1ccc(O)cc1` [XN, Xanthohumol] gave an IC50 (SRPK1) of 0.37 ± 0.15 µM and an IC50 (FLT3) of 1.51 ± 0.44 µM.
